Measurements from ChEMBL document CHEMBL1157401, “Anticancer activity of isoobtusilactone A from Cinnamomum kotoense: involvement of apoptosis, cell-cycle dysregulation, mitochondria regulation, and reactive oxygen species” (J Nat Prod, 2008).
Calls of active or inactive are those of the source. The calls are words filed in the database; no cut-off is given here.

Assays:
A549 [1] = test: Cell cycle arrest in human A549 cells assessed as accumulation at subG1 phase at 100 uM after 48 hrs; format: functional
Method in brief: (§1)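 Flow cytometry of cell cycle: A549 (5 × 10^5 per 60 mm dish) treated next day with 50 or 100 µM for 24, 48 or 72 h. Adherent and floating cells pooled, fixed in PBS-MeOH 1:2 at 4 °C for at least 18 h, then stained 30 min in the dark with PI 50 µg/mL plus RNase A 50 µg/mL. Sub-G1 taken as the subdiploid fraction; at least three runs.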

A549 [2] = test: Cell cycle arrest in human A549 cells assessed as accumulation at G1 phase at 100 uM after 72 hrs; format: functional; method in brief: as §1
A549 [3] = test: Cell cycle arrest in human A549 cells assessed as accumulation at S phase at 100 uM after 72 hrs; format: functional; method in brief: as §1
A549 [4] = test: Cell cycle arrest in human A549 cells assessed as accumulation at G2/M phase at 100 uM after 72 hrs; format: functional; method in brief: as §1
A549 [5] = test: Cell cycle arrest in human A549 cells assessed as accumulation at subG1 phase at 100 uM after 72 hrs; format: functional; method in brief: as §1
A549 [6] = test: Induction of apoptosis in human A549 cells assessed as DNA fragmentation after 12 hrs; format: functional, cell-based
Method in brief: (§2)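 Apoptosis by cytoplasmic mono- and oligonucleosomes (nucleosome ELISA): A549 cells given 1, 10 or 100 µM for 6, 12, 18 or 24 h and lysed, then lysate assayed photometrically. Expressed relative to control; three experiments, mean ± SE, ANOVA with Dunnett's test.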

A549 [7] = test: Induction of apoptosis in human A549 cells assessed as DNA fragmentation after 24 hrs; format: functional, cell-based; method in brief: as §2
A549 [8] = test: Induction of apoptosis in human A549 cells assessed as apoptotic nucleosome at 1 uM after 6 hrs; format: functional; method in brief: as §2
A549 [9] = test: Induction of apoptosis in human A549 cells assessed as apoptotic nucleosome at 1 uM after 24 hrs; format: functional; method in brief: as §2
A549 [10] = test: Induction of apoptosis in human A549 cells assessed as apoptotic nucleosome at 100 uM after 6 hrs; format: functional; method in brief: as §2
A549 [11] = test: Induction of apoptosis in human A549 cells assessed as apoptotic nucleosome at 100 uM after 24 hrs; format: functional; method in brief: as §2
A549 [12] = test: Induction of p53 level in human A549 cells at 100 uM after 12 hrs by ELISA; format: functional, cell-based
Method in brief: (§3)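 p53, p21/WAF1 and p27kip1 in A549 lysates by sandwich ELISA after 1, 10 or 100 µM for 6-24 h. Lysate incubated 2 h for p53 and p27kip1, 1 h for p21, at room temperature. HRP-streptavidin and TMB used, absorbance read at 450 nm, values from standard curves. Three experiments, mean ± SE.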

A549 [13] = test: Induction of p21/WAF1 protein level in human A549 cells at 100 uM after 18 hrs by ELISA; format: functional, cell-based; method in brief: as §3
A549 [14] = test: Increase in Bax level in human A549 cells after 6 hrs by ELISA; format: functional, cell-based
Method in brief: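 Bax and Bcl-2 in A549 lysates by sandwich ELISA after 1, 10 or 100 µM for 6-24 h. Lysate incubated 1 h at room temperature, HRP-streptavidin and TMB used, absorbance read at 450 nm. Levels interpolated from protein standard curves and compared with vehicle; three experiments, mean ± SE, ANOVA with Dunnett's test.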

A549 [15] = test: Decrease in mitochondrial potential in human A549 cells assessed as decrease in fluorescent intensity of rhodamine 123 staining; format: functional, cell-based
Method in brief: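 Mitochondrial membrane potential: A549 cells with or without 100 µM for 6, 12, 18 or 24 h, then moved to serum-free medium containing 10 µM rhodamine 123 for 15 min at 37 °C. Cells collected and fluorescence read within 15 min, ex 490 / em 515 nm.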

A549 [16] = test: Induction of cytochrome C release in human A549 cells by ELISA; format: functional, cell-based; conditions: TDE = time-dependent effect
Method in brief: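 Cytochrome c release: A549 cells given 100 µM or DMSO vehicle for 6, 12, 18 or 24 h at 37 °C. Cytosolic fraction taken by digitonin permeabilization and mitochondrial fraction by detergent lysis, each measured by cytochrome c ELISA. Three experiments, mean ± SE.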

A549 [17] = test: Induction of apoptosis in human A549 cells assessed as caspase 9 activation at 100 uM; format: functional, cell-based
Method in brief: (§4)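 Caspase-9 and caspase-3 activity: A549 cells given 100 µM for 6-24 h and lysed on ice 1 h. 80 µg lysate incubated with substrate at pH 7.2, 37 °C, 1 h in the dark. Caspase-9 read colorimetrically at 405 nm and caspase-3 with AFC substrate, ex 400 / em 520 nm. Reported as percent change versus the 0 h group.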

A549 [18] = test: Induction of apoptosis in human A549 cells assessed as caspase 3 activation at 100 uM; format: functional, cell-based; method in brief: as §4
A549 [19] = test: Antioxidant activity in human A549 cells assessed as increase in dichlorofluorescein florescence intensity after 30 mins relative to untreated cells; format: functional, cell-based
Method in brief: (§5)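 Intracellular ROS (H2O2/peroxide) by DCF fluorescence: A549 cells at 80% confluence exposed to 100 µM for 30 min, then 10 µM DCFH-DA 30 min in the dark, trypsinized and resuspended in PBS. Read by flow cytometry, ex 488 / em 525-550 nm. For scavenger tests, NAC (10 mM) or other agents given 30 min before compound.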

A549 [20] = test: Antioxidant activity in human A549 cells assessed as N-acetyl-l-cysteine-induced production of H2O2; format: functional, cell-based; method in brief: as §5
A549 [21] = test: Reversal of antiproliferative activity against human A549 cells in presence of N-acetyl-l-cysteine; format: functional, cell-based
Method in brief: (§6)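 ROS-dependence of growth inhibition: A549 cells pretreated with NAC (10 mM) or L-NAME (100 µM) for 2 h, then 100 µM compound for 24 h. Proliferation read by MTT assay at OD 570 nm.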

A549 [22] = test: Reversal of antiproliferative activity against human A549 cells in presence of nitro-L-arginine methyl ester; format: functional, cell-based; method in brief: as §6
A549 [23] = test: Inhibition of migration in human A549 cells; format: functional, cell-based
Method in brief: (§7)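 Transwell migration with 8 µm inserts, or Matrigel-coated inserts for invasion: 5 × 10^4 A549 cells in serum-free medium placed in the upper chamber over medium with 10% FBS, 24 h at 37 °C, 5% CO2. Migrated cells stained, dye extracted and read at 560 nm. Reported as percent of control; compound tested at 1 and 10 µM, with NAC pretreatment in reversal tests.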

A549 [24] = test: Inhibition of invasion in human A549 cells; format: functional, cell-based; method in brief: as §7
A549 [25] = test: Reversal of inhibition of migration in human A549 cells at 10 uM in presence of N-acetyl-l-cysteine; format: functional, cell-based; method in brief: as §7
A549 [26] = test: Reversal of inhibition of invasion in human A549 cells at 10 uM in presence of N-acetyl-l-cysteine; format: functional, cell-based; method in brief: as §7
A549 [27] = test: Induction of p27kip1 level in human A549 cells at 100 uM after 18 hrs by ELISA; format: functional, cell-based; method in brief: as §3

In the case of `C=C1OC(=O)/C(=C/CCCCCCCCCCCCC)[C@@H]1O` [ISOOBTUSILACTONE A], the Activity (A549 [1]) is reported as 47.64%, the Activity (A549 [2]) is reported as 41.73% and the Activity (A549 [3]) is reported as 16.24%. For the same molecule, the Activity (A549 [4]) was 42.03%, the Activity (A549 [5]) was 60.25% and the Activity (A549 [6]) was “Active”. For the same molecule, the Activity (A549 [7]) was “Active”, the Activity (A549 [8]) was 3.5 and the Activity (A549 [9]) was 16. For the same molecule, the Activity (A549 [10]) was 4.5, the Activity (A549 [11]) was 25 and the Activity (A549 [12]) was “Active”. The Activity (A549 [13]) was “Active”, the Activity (A549 [14]) was “Active” and the Activity (A549 [15]) was “Active”. For the same molecule, the Activity (A549 [16]) was “tde”, the Activity (A549 [17]) was “Active” and the Activity (A549 [18]) was “Active”. The Activity (A549 [19]) was “Active”, the Activity (A549 [20]) was “Active” and the Activity (A549 [21]) was “inactive”. The Activity (A549 [22]) was “Active”, the Activity (A549 [23]) was “Active” and the Activity (A549 [24]) was “Active”. For the same molecule, the Activity (A549 [25]) was “Active”, the Activity (A549 [26]) was “Active” and the Activity (A549 [27]) was “Active”.
